Assay results as given in ChEMBL document CHEMBL1126787 (J Med Chem, 1993).

What was measured:
[1] = Half-life period in PBS buffer at 37 C in the absence of human serum albumin; assay type: ADME
In short: (§1)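 Lactone-to-carboxylate hydrolysis of drug (1 μM total) in PBS (137 mM NaCl, 3 mM KCl, 8 mM Na2HPO4, 1 mM KH2PO4, pH 7.4) at 37 °C, with or without 20 mg/mL (290 μM) HSA. Monitored by HPLC over time. t1/2 and equilibrium % lactone fitted to decay profiles by nonlinear least squares. Average of at least three independent kinetic runs.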

Homo sapiens [2] = species on record: Homo sapiens; experiment: Association constant for the binding of carboxylate form to human serum albumin; assay type: functional
In short: (§2)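 Fluorescence lifetime titration of lactone or carboxylate form (20 μM total drug) with varying HSA. Phase-shift lifetimes measured with 30 MHz modulated excitation, emission taken through a 500-nm long-pass filter. Free fraction computed as (τ − τB)/(τF − τB). K and n obtained by nonlinear least-squares fit to K = [Db]/[Df][aa]^n, where aa is amino acid residues.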

Homo sapiens [3] = species on record: Homo sapiens; experiment: Association constant for the binding of lactone form to human serum albumin; assay type: functional; in short: as §2
Homo sapiens [4] = species on record: Homo sapiens; experiment: % of lactone form at equilibrium in human plasma; assay type: functional
In short: (§3)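 Drug (1 μM) incubated at 37 °C in human plasma, continuously aerated with blood gas to hold pH 7.6 ± 0.1. Lactone hydrolysis followed by HPLC. t1/2 and equilibrium % lactone fitted to decay profiles by nonlinear least squares. Average of at least three independent kinetic runs.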

[5] = Half-life period in human plasma; assay type: ADME; in short: as §3
[6] = Half-life period in HSA buffer at 37 degree C in the presence of human serum albumin; assay type: ADME; conditions: buffer with human serum albumin; in short: as §1
[7] = Half-life period in PBS buffer at 37 degree C in the absence of human serum albumin; assay type: ADME; in short: as §1
Homo sapiens [8] = species on record: Homo sapiens; experiment: % of lactone form at equilibrium in HSA buffer at 37 degree C in the presence of human serum albumin; assay type: functional; in short: as §1
Homo sapiens [9] = species on record: Homo sapiens; experiment: % of lactone form at equilibrium in PBS buffer at 37 degree C in the absence of human serum albumin; assay type: functional; in short: as §1
Homo sapiens [10] = species on record: Homo sapiens; experiment: n value for the binding of carboxylate form to human serum albumin (n value = number of amino acid per binding site); assay type: functional; in short: as §2
Homo sapiens [11] = species on record: Homo sapiens; experiment: n value for the binding of lactone form to human serum albumin (n value = number of amino acid per binding site); assay type: functional; in short: as §2
[12] = Half-life period in HSA buffer at 37 C in the presence of human serum albumin; assay type: ADME; conditions: buffer with human serum albumin
Homo sapiens [13] = species on record: Homo sapiens; experiment: % of lactone form at equilibrium in HSA buffer at 37 C in the presence of human serum albumin; assay type: functional
Homo sapiens [14] = species on record: Homo sapiens; experiment: % of lactone form at equilibrium in PBS buffer at 37 C in the absence of human serum albumin; assay type: functional

SMILES	half-life [1] [min]	K (Homo sapiens [2])	K (Homo sapiens [3])	Activity (Homo sapiens [4]) [%]	half-life [5] [min]	half-life [6] [min]	half-life [7] [min]	Activity (Homo sapiens [8]) [%]	Activity (Homo sapiens [9]) [%]	Activity (Homo sapiens [10])	Activity (Homo sapiens [11])	half-life [12] [min]	Activity (Homo sapiens [13]) [%]	Activity (Homo sapiens [14]) [%]
CCc1c2c(nc3ccc(O)cc13)-c1cc3c(c(=O)n1C2)COC(=O)[C@]3(O)CC [7-ETHYL-10-HYDROXYCAMPTOTHECIN]	19.9	148 1/Maa	636 1/Maa	24	34.3	–	–	–	–	–	–	–	–	–
CC[C@@]1(O)C(=O)OCc2c1cc1n(c2=O)Cc2cc3ccccc3nc2-1 [CAMPTOTHECIN]	–	4700 1/Maa	30 1/Maa	<0.2	10.6	12.6	16.9	<0.5	13	2.3	1.8	–	–	–
CC[C@@]1(O)C(=O)OCc2c1cc1n(c2=O)Cc2cc3cc(O)ccc3nc2-1 [HYDROXYCAMPTOTHECIN]	22.1	264 1/Maa	135 1/Maa	6	18.6	–	–	–	–	1.7	1.7	21.1	4	16
